# Measurements as given in ChEMBL document CHEMBL1128674, “Evaluation of physicochemical parameters important to the oral bioavailability of peptide-like compounds: implications for the synthesis of renin inhibitors” (J Med Chem, 1995).
# How the values were obtained:
# [1] = Partition coefficient (logP); type: physicochemical; details: octanol/water
# In short: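 Log P obtained by a correlation method at pH 6.5.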
# [2] = Acid dissociation constant of the compound; type: ADME
Compound,logP [1],pKa [2]
CC(C)C[C@H](O)[C@H](O)[C@H](CC1CCCCC1)NC(=O)[C@H](Cc1csc(N)n1)NC(=O)[C@H](Cc1ccccc1)NS(=O)(=O)N1CCOCC1,3.01,–
CC(C)C[C@H](O)[C@H](O)[C@H](CC1CCCCC1)NC(=O)C[C@@H](NC(=O)OC(C)(C)C)C(=O)O,2.06,4.7
CC(C)C[C@H](O)[C@H](O)[C@H](CC1CCCCC1)NC(=O)[C@H](Cc1csc(N)n1)NC(=O)[C@H](Cc1ccccc1)NS(=O)(=O)N1CCN(C(=O)CCC(=O)O)CC1,2.03,5.9
CC(C)C[C@H](O)[C@H](O)[C@H](CC1CCCCC1)NC(=O)CCCCCc1ccccc1,4.66,–
CCCC[C@H](NC(=O)[C@H](Cc1ccccc1)n1cccc1)C(=O)N[C@@H](CC1CCCCC1)[C@@H](O)[C@@H](O)CC(C)C,4.9,–
CC(C)C[C@H](O)[C@H](O)[C@H](CC1CCCCC1)NC(=O)CN,1.52,7.5
CC(C)C[C@H](O)[C@H](O)[C@H](CC1CCCCC1)NC(=O)/C=C/c1ccccc1,3.61,–
CC(C)C[C@H](O)[C@H](O)[C@@H](N)CC1CCCCC1,1.86,–
